Hits are enriched below; roughly 1.8% of the tested compounds scored in any of these assays.
GSTO1 inh – inhibitors of recombinant GSTO1, primary screen, counter-screen for RBBP9 inhibitor project, biochemical, fluorescence polarization; Glutathione S-transferase omega-1 (Homo sapiens), P78417; activity-based probe fluorescence polarization; inhibition, % at 5.96 µM; 1.1% of 300,000 active;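 active means inhibition above the campaign mean inhibition plus 3 SD, cut at about 35% in these data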
Target sequence (P78417 whole entry, looked up): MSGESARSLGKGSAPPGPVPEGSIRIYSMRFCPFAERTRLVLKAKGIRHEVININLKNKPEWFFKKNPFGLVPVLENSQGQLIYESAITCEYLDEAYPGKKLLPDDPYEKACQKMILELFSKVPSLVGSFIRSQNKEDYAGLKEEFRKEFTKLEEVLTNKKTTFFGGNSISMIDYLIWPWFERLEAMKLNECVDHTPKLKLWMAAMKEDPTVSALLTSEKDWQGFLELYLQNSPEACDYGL
TDP2 absorb – human TDP2 enzyme inhibitors, primary screen, biochemical, epi absorbance, recombinant enzyme; Tyrosyl-DNA phosphodiesterase 2 (Homo sapiens), O95551; T5PNP hydrolysis, p-nitrophenol absorbance 415 nm; inhibition, % at 12.8 µM; 0.34% of 370,000 active;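 active means inhibition above the mean of all tested compounds plus 3 SD, set per campaign, cut at about 25% in these data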
Target sequence (O95551 whole entry, looked up): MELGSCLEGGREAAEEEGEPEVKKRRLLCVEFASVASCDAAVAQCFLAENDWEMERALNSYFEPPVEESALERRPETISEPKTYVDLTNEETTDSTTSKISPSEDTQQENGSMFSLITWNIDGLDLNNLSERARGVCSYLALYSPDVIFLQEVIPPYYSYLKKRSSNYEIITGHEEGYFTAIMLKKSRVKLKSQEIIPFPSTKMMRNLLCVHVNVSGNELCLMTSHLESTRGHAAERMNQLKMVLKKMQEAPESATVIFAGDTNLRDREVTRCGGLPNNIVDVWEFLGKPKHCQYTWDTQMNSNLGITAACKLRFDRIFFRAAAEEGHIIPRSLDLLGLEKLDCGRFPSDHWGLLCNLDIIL
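Test system: Human TDP2 enzyme | Reagent: 5 mM T5PNP | Compound dosing: 12.8 µM single point, 1% DMSO | Incubation: Enzyme reaction with compound for 2 h at 37 °C | Technique: p-Nitrophenol epi absorbance | Read-out: % inhibition relative to enzyme-containing and enzyme-free wells | Benchmarks: High control without enzyme, low control DMSO plus TDP2 | Replicates: Singlicate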
Apaf1 inhib – inhibitors of human Apaf-1 apoptosome, primary screen, biochemical, DEVD-Rh110 fluorescence, uHTS; Apoptotic protease-activating factor 1 (Homo sapiens), O14727; reconstituted apoptosome caspase-3 activity; inhibition, % at 20 µM; 0.71% of 330,000 active; AID 489030, 2010; active means inhibition of at least 40% at 20 µM
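Assay system – apoptosome proteins · Medium – Hepes buffer, pH 7.5 · Also added – cytochrome c with DEVD-Rh110 · Timing – 30 min compound preincubation, 50 min activation, room temperature · Detection – Rh110 fluorescence, excitation 480 nm, emission 540 nm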
PAD4 inh – human PAD4 inhibitors, primary screen, biochemical, fluorescence polarization, 1536-well format | Protein-arginine deiminase type-4 (Homo sapiens), Q9UM07 | recombinant PAD4, RCA probe fluorescence polarization | inhibition, % at 6.36 µM | 0.41% of 330,000 active | AID 485272, 2010;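 active means percent inhibition above a cutoff equal to the mean of all tested compounds plus 3 SD, cut at about 15% in these data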
CTSL1 counter – Fasciola hepatica cathepsin L1 inhibitors, primary screen, counter-screen for PFM18AAP inhibitor project, biochemical, QFRET, fluorogenic peptide substrate; 0.49% of 300,000 active; inhibition, % at 5.96 µM; recombinant F. hepatica cathepsin L1, Z-Leu-Arg-MCA fluorescence; AID 1906, 2009;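 active means inhibition above the mean of all tested compounds plus 3 SD, set per screening campaign, cut at about 17% in these data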
Of the large screens only hits and unclear results are named; the others gave an inactive call.

Cc1ccc(NC(=O)c2sc(N)nc2-c2ccccc2)cc1C	CTSL1 counter 34
CCOc1ccc(N=C2NC(=O)C(CC(=O)Nc3ccccc3)S2)cc1 (stereo not given)	CTSL1 counter 19
Cc1cc(C)nc(NC(=O)/C=C/c2ccccc2Cl)c1	none
Oc1ccc(C[C@H]2CNCCN2CCCCC2CCCCC2)cc1	Apaf1 inhib 41
COC(=O)[C@]12C[C@H](CC(=O)NCC34CC5CC(CC(C5)C3)C4)C(=O)N(Cc3ccccc3)C1=C[C@H](C1CCCC1)O[C@@H]2C	none (no result: GSTO1 inh, Apaf1 inhib, PAD4 inh, CTSL1 counter)
COc1ccc(-n2nc3ccc(NS(C)(=O)=O)cc3n2)cc1Cl	none
O=C(Nc1ccc2[nH]c3c(c2c1)CCCC3)c1ccco1	GSTO1 inh 35
Cc1cc(-c2n[nH]c(=S)n2N=Cc2c3ccccc3cc3ccccc23)n[nH]1	none (no result: GSTO1 inh, Apaf1 inhib, PAD4 inh, CTSL1 counter)
CCC(C)[C@H](NC(=O)[C@@H]1CSC2c3ccccc3C(=O)N21)C(=O)NCC1CCCO1 (stereo not given in full)	CTSL1 counter 17
O=C(O)c1ccc(N/N=C/c2ccc(-c3ccc(Br)cc3)o2)cc1	none
C=CCNC1=C(Cl)C(=O)c2ccccc2C1=O	GSTO1 inh 68
CCN(Cc1ccccc1)Cc1c(C)[nH]c2c(C)c(C)ccc2c1=O	CTSL1 counter 48
O=C(CSc1nnc(-c2ccccc2)n1-c1ccc(Cl)cc1)Nc1cccc2ccccc12	none (no result: GSTO1 inh, Apaf1 inhib, PAD4 inh, CTSL1 counter)
C[C@H]1C(=O)N2[C@@H](C[C@]3(c4c[nH]c5ccccc45)c4ccccc4N(S(=O)(=O)c4ccccc4)[C@H]23)C(=O)N1C	none (no result: GSTO1 inh, Apaf1 inhib, PAD4 inh, CTSL1 counter)
Cn1c(=O)oc2cc(S(=O)(=O)NCCC(=O)N3CC=C(c4ccccc4)CC3)ccc21	none
CCN(CC)C(=O)CC[C@H]1CC[C@]2(CCCN(C(=O)c3ccco3)C2)O1	none (no result: GSTO1 inh, Apaf1 inhib, PAD4 inh, CTSL1 counter)
COc1ccc(C2=NN(C(N)=S)C(c3ccco3)C2)cc1 (stereo not given)	CTSL1 counter 62
O=C(Nc1cccc(N=Cc2cc(Cl)cc(Br)c2O)c1)c1ccco1	CTSL1 counter 18
O=C(NCc1ccccc1)/C(=C/c1ccco1)NC(=O)c1ccco1	CTSL1 counter 28
CCOC(=O)CCN(Cc1cccs1)S(=O)(=O)c1ccc(F)cc1	GSTO1 inh 38
CCOC(=O)c1cnc(-n2nc(C)cc2C)[nH]c1=O	none
Cc1cccc(NC(=S)NCc2cccn2C)c1	GSTO1 inh 37
CC1(OC(=O)C2CCCC2)C(=O)C=C2C=C(c3ccsc3)N(CCN3CCOCC3)C=C2C1=O (stereo not given)	none (no result: GSTO1 inh, TDP2 absorb, PAD4 inh, CTSL1 counter)
COc1ccc(NC(=O)C2C3C=CC4(O3)C2C(=O)N(CCN2CCCCC2)C4C(=O)NC2CCCC(C)C2C)cc1 (stereo not given)	CTSL1 counter 20
Cc1cc2nc(-c3cccc(NC(=O)c4ccc(Br)o4)c3C)oc2cc1C	CTSL1 counter 18
CC(C)CC(NS(=O)(=O)c1ccc2c(c1)oc(=O)n2C)C(=O)N1CC=C(c2ccccc2)CC1 (stereo not given)	CTSL1 counter 77
O=C1C2C3C=CC(CC3)C2C(=O)N1c1ccccc1[N+](=O)[O-] (stereo not given)	CTSL1 counter 19
Cc1ccc2[nH]c(C(=O)O)c(-c3ccccc3)c2c1	none
CCc1nnc(NC(=O)CSc2sc3c(O)cc(=O)[nH]c3c2C#N)s1	GSTO1 inh 48, TDP2 absorb 25
COC(=O)[C@]12C[C@H](CC(=O)NCc3ccc(OC)c(OC)c3)C(=O)N(CCC3=CCCCC3)C1=C[C@H](C(C)C)O[C@@H]2C1CC1	none (no result: GSTO1 inh, Apaf1 inhib, PAD4 inh, CTSL1 counter)
CCCCNC(=S)NNC(=O)c1csc(C)c1	none
Cc1c(NC(=O)CC(O)(C(F)(F)F)C(F)(F)F)c(=O)n(-c2ccccc2)n1C	none
Cc1cc(=O)oc2cc(OCCSc3nnc(-c4ccccc4)o3)ccc12	none
CCNc1ccccc(C(=O)/C=C/c2ccc3c(c2)OCO3)c1=O	GSTO1 inh 44
CCc1nnc(NC(=O)CSc2nc3c(C)cccc3[nH]2)s1	GSTO1 inh 36
COCC(=O)N1CC[C@H]2[C@@H]1c1cc(-c3cccc(OC)c3)ccc1N(C)[C@H]2CO	none (no result: GSTO1 inh, Apaf1 inhib, PAD4 inh, CTSL1 counter)
CC(C)CC(NC(=O)/C(=C\c1ccco1)NC(=O)c1ccco1)C(=O)O (stereo not given)	CTSL1 counter 38
Cc1cc(C)nc(NC(=O)/C=C/c2ccc(Cl)cc2Cl)c1	CTSL1 counter 19
O=C(CCl)N=c1sccn1Cc1ccccc1Cl	GSTO1 inh 102
CCN1CCN(CCNC(=O)c2ccc3nc(-c4cccc(C)c4)c(-c4cccc(C)c4)nc3c2)CC1	Apaf1 inhib 47
COc1ccc(NC(=O)Nc2cc(NC(=O)Nc3ccc(OC)cc3)c(C)nc2C)cc1	none
COc1ccc(-c2cc(-c3nnc(SCC(=O)Nc4cccc(Cl)c4C)n3N)[nH]n2)cc1	none (no result: GSTO1 inh, Apaf1 inhib, PAD4 inh, CTSL1 counter)
Nc1ncnc(NC2CCS(=O)(=O)C2)c1[N+](=O)[O-] (stereo not given)	CTSL1 counter 49
CC1=C[C@@H]2[C@H]3C(=O)N(Cc4ccccc4)C(=O)[C@H]3[C@@H]1[C@@H]1O[C@@]3(C(=O)N(C)c4ccccc43)C3=C(CCCC3=O)N21	none (no result: GSTO1 inh, Apaf1 inhib, PAD4 inh, CTSL1 counter)
COC(=O)[C@]12C[C@H](CC(=O)N3CCN(C(=O)c4ccco4)CC3)C(=O)N(CCC3=CCCCC3)C1=C[C@H](C(C)(C)C)O[C@@H]2C	none (no result: GSTO1 inh, Apaf1 inhib, PAD4 inh, CTSL1 counter)
CCCCCCCCCCC[C@@H](C[C@@H]1OC(=O)[C@H]1CCCCCC)OC(=O)[C@H](CC(C)C)NC=O	CTSL1 counter 21
CN(C)CC/C=C1\c2ccccc2Sc2cc(F)c(Cl)cc21	none
O=C(CSc1nc2ccccc2[nH]1)NN=Cc1ccccc1C(=O)O	none (no result: GSTO1 inh, Apaf1 inhib, PAD4 inh, CTSL1 counter)
FC(F)(F)Oc1cccc(Cn2ccc3ccc(-c4ccc5ccn(Cc6ccccc6)c5c4)cc32)c1	none (no result: GSTO1 inh, Apaf1 inhib, PAD4 inh, CTSL1 counter)
CCOC(=O)COn1c(=O)c(-c2ccc(Cl)cc2)[n+]([O-])c2ccccc21	none (no result: GSTO1 inh, PAD4 inh, CTSL1 counter)
NC1=NC[C@H](Cc2ccccc2)N1CCCCC1CCCCC1	Apaf1 inhib 67
O=c1oc2ccccc2n1CSc1nc2ccccc2s1	none
NC1=NC[C@H](Cc2ccc(O)cc2)N1CCc1cc(C(F)(F)F)cc(C(F)(F)F)c1	none
CCOC(=O)c1c(C)[nH]c(C(=O)COC(=O)CNC(=O)C2CCCCC2)c1C	CTSL1 counter 27
Cn1cc(/C=N/NC(N)=S)c2ccccc21	CTSL1 counter 100
Cc1c(NC(=O)COc2cccc(Cl)c2Cl)c(=O)n(-c2ccccc2)n1C	CTSL1 counter 23
COc1ccc(C(=O)CC(c2ccccc2)S(=O)(=O)c2ccc(C)cc2)cc1 (stereo not given)	none (no result: TDP2 absorb)
CC(C)[C@H](NC(=O)[C@@H]1CSC2c3ccccc3C(=O)N21)C(=O)NCC1CCCO1 (stereo not given in full)	none
Cc1ccc2[nH]cc(C(=O)CCl)c2c1	GSTO1 inh 93, CTSL1 counter 61
CCCCCCn1c(Br)nc2c1c(=O)n(C)c(=O)n2C	CTSL1 counter 35
COc1cc(-n2c(C)nc3cc(C(=O)N4CCCCC4)ccc32)cc(OC)c1OC	none (no result: GSTO1 inh, Apaf1 inhib, PAD4 inh, CTSL1 counter)
CCOC(=O)c1c(C)[nH]c(C(=O)COC(=O)CNC(=O)c2ccccc2Cl)c1C	none
Cn1cc(CCOCc2ccccc2)c2ccccc21	none (no result: GSTO1 inh, Apaf1 inhib, PAD4 inh, CTSL1 counter)
CCN(CC(=O)NCc1cccs1)C(=O)C1CC(=O)N(c2ccc(OC)cc2OC)C1 (stereo not given)	Apaf1 inhib 51

Assay outcomes from PubChem BioAssay.
